Data set [1] has as its system Trypanosoma brucei. Kind of data set: Antitrypanosomal activity against bloodstream Trypanosoma brucei assessed as increase in 4C equivalents of DNA after 7 hrs by DAPI staining-based fluorescence microscopy (reference value: 25 %). It is filed as functional.
Data set [2] deals with Trypanosoma brucei. Kind of data set: Antitrypanosomal activity against bloodstream Trypanosoma brucei assessed as reduction in 1K1N cells after 7 hrs by DAPI staining-based fluorescence microscopy. In kind it is functional, organism-based. The procedure, abridged: (§1)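 After 7 h with or without drug, trypanosomes were stained with DAPI and imaged by single-cell fluorescence microscopy with DIC. Nuclei (N) and kinetoplasts (K) were counted per cell to give the distribution of organelle configurations.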

The next data set deals with Mus musculus. Kind of data set: Toxicity in Swiss Webster mouse infected with Trypanosoma brucei brucei CA427at 40 mg/kg, po. In kind it is organism-based. Also on record: dose 40 mg/kg, route oral. To be noted: in vivo. The procedure, abridged: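 Infection used 10^4 T. brucei brucei CA427 cells per mouse. Beginning 24 h later, mice received 40 mg/kg once per day in a multi-day regimen. Blood was checked for parasites over 3 days against untreated infected controls, and drug-related toxicity was noted.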

In data set [3] the test system is Trypanosoma brucei brucei. Kind of data set: Antitrypanosomal activity against Trypanosoma brucei brucei CA427 infected in Swiss Webster mouse assessed as delayed detection of trypanosomes in blood at 10 mg/kg, ip bid after 24 hrs by hemocytometer. It is filed as functional, organism-based. Also on record: dose 10 mg/kg. In short, it runs like this: (§2)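 Mice were infected with 10^4 T. brucei brucei CA427 cells. From 24 h post-infection, they were dosed i.p. at 10 mg/kg twice per day (20 mg/kg/day). Blood parasitemia was measured each day against untreated control mice.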

Data set [4] deals with Trypanosoma brucei brucei. Kind of data set: Antitrypanosomal activity against Trypanosoma brucei brucei CA427 infected in Swiss Webster mouse assessed as mouse survival at 10 mg/kg, ip bid by hemocytometer (reference value: 5 days). In kind it is functional. To be noted: route intraperitoneal.
Data set [5] has as its system Trypanosoma brucei. Kind of data set: Antitrypanosomal activity against bloodstream Trypanosoma brucei assessed as increase in 1K2N cells after 7 hrs by DAPI staining-based fluorescence microscopy. In kind it is functional, organism-based. In short, it runs like this:
as §1

The subject of data set [6] is Trypanosoma brucei. Kind of data set: Antitrypanosomal activity against bloodstream Trypanosoma brucei assessed as DNA profile alteration after 7 hrs by propidium iodide staining-based flow cytometry. It is filed as functional, organism-based. In short, it runs like this: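 Trypanosomes were incubated 7 h with drug or without (control), then stained with propidium iodide. Flow cytometry analysed 10,000 events, and DNA content per cell (2C, 2C-4C, 4C populations) was quantified.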
For orientation: In flow cytometry, cells or beads pass a laser one at a time.

Data set [7] has as its system Trypanosoma brucei. Kind of data set: Reduction of 2C to 4C equivalents of DNA in bloodstream Trypanosoma brucei after 7 hrs by DAPI staining-based fluorescence microscopy (reference value: 40 %). Also on record: scale not given: the % may be the effect or the level left. It is filed as functional.
Data set [8] concerns Trypanosoma brucei brucei. Kind of data set: Antitrypanosomal activity against bloodstream form Trypanosoma brucei brucei Lister 427 after 48 hrs by hemocytometer. Conditions: Lister 427, 48 h. In kind it is functional, organism-based. The procedure, abridged: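 Bloodstream Lister 427 cells were seeded at 2 × 10^3 cells/ml in HMI-9 medium and given drug from 200X DMSO stocks, with DMSO as control. Three independent experiments, each dose in duplicate (n = 6).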

A further data set relates to Brain. Kind of data set: Drug uptake in BALB/c mouse brain at 40 mg/kg, po after 24 hrs. Conditions: in vivo. In kind it is ADME, organism-based. Also on record: dose 40 mg/kg, route oral. The procedure, abridged: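 Mice received a single oral dose of 40 mg/kg. Drug levels in plasma and brain tissue were measured over 24 hours.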
For data set [9], the system named is Trypanosoma brucei brucei. Kind of data set: Antitrypanosomal activity against Trypanosoma brucei brucei CA427 infected in Swiss Webster mouse assessed as reduction in replication rate at 10 mg/kg, ip bid measured on day 3 by hemocytometer. It is filed as functional, organism-based. On the set-up: dose 10 mg/kg. The procedure, abridged: as §2
The subject of data set [10] is Trypanosoma brucei. Kind of data set: Inhibition of transferrin receptor-mediated endocytosis in bloodstream Trypanosoma brucei at 8 uM after 7 hrs by flow cytometry.
The test system of data set [11] is Trypanosoma brucei brucei. Kind of data set: Antitrypanosomal activity against Trypanosoma brucei brucei CA427 infected in Swiss Webster mouse assessed as mouse mortality at 10 mg/kg, po bid by hemocytometer. In kind it is functional, organism-based. Also on record: dose 10 mg/kg. In short, it runs like this: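 Mice were infected with 10^4 T. brucei brucei CA427 cells. From 24 h post-infection, they were dosed orally at 10 mg/kg twice per day (20 mg/kg/day). Daily parasitemia and survival were followed against untreated control mice.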

Activity calls are given as the source filed them. The rule behind the calls is not given here.

Consider `Fc1cccc(COc2ccc(Nc3ncnc4ccc(-c5cccc(N6CCOCC6)c5)cc34)cc2Cl)c1`, for which the Activity is 40% in the data set on Trypanosoma brucei [1], “Toxic” with Mus musculus and 25% with Trypanosoma brucei [7]. The result (in the data set on Trypanosoma brucei [2]; in [3]; in the data set on Trypanosoma brucei [5]; with Trypanosoma brucei [6]; in data set [9]) was Active. Further, the Survival in data set [4] worked out at 9 days. In addition, in [8], the EC50 (usually the concentration giving half of the maximal effect) worked out at 42 nM. Also, the Drug uptake in the data set with Brain is 5%. For the same compound, in the data set on Trypanosoma brucei [10], the inhibition entry is “inactive”. Further, the result in data set [11] was inactive.

The values are drawn from ChEMBL document CHEMBL2346527, “Kinase scaffold repurposing for neglected disease drug discovery: discovery of an efficacious, lapatinib-derived lead compound for trypanosomiasis” (J Med Chem, 2013).
